For data set [1], the system named is Human gammaherpesvirus 4. Kind of data set: (§1) Effective concentration of compound against Epstein Barr virus was determined. Format: functional. A digest of the protocol:
(§2)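 Log-phase H1 cells seeded at 2 × 10^5 cells/well, exposed to a range of concentrations at 37 °C for 5 days. EBV DNA was measured by slot blot of freeze-thaw lysates in 10 mM Tris-HCl pH 7.5 with RNase A (50 μg/mL final, 55 °C, 2 h), probed with EBV EcoRI fragment, then reprobed with Alu. The EBV/Alu ratio was compared with untreated cells.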

Data set [2] in a line: Cytotoxicity on human P3HR1 derived H1 cells. In kind it is functional. The following applies: read-out: ID50 (the source's name). A digest of the protocol:
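H1 cells seeded at 2 × 10^5 cells/well with various compound concentrations for 3 days, then counted. ID50 is the dose giving a 50% drop in cell number versus the untreated control. Medium was RPMI 1640 with 10% dialyzed FBS, 37 °C, 5% CO2.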

A short description of data set [3]: Selective Index (ID50/EC90).
Data set [4] can be described thus: Compound was tested for cytotoxicity against mt-DNA. A digest of the protocol:
(§3)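 H1 cells (high-yield EBV producers derived from P3HR1), kept in log growth for 2 days, seeded at 2 × 10^5 cells/well with or without compound at various concentrations, 37 °C for 5 days. Lysed by freeze-thaw, RNase A treated, slot-blotted, then hybridized with a mitochondrial DNA probe after the Alu probe was stripped. mtDNA content compared with untreated cells.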

Data set [5] has as its system Human gammaherpesvirus 4. The data set is described as §1. Format: functional, organism-based. An outline of the steps: as §2
The nature of data set [6]: Toxicity of compound was determined as decrease in mt-DNAcontent in human P3HR1 derived H1 cells. Format: cell-based. A digest of the protocol: as §3
A short description of data set [7]: Selective Index from ID50 to that of EC90.

Molecules are shown by their SMILES.

As usually defined, the EC90 is the point of the concentration-response curve where the effect stands at 90%. High values mean weaker potency, low ones greater potency. The EC50 is the concentration giving half of the maximal effect. For `O=c1[nH]c(=O)n([C@H]2CO[C@@H](CO)O2)cc1Br`, the 90% effect level with Human gammaherpesvirus 4 [1] (EC90) was put at 0.48 µM. For the same molecule, the IC50 in data set [2] (Homo sapiens, H1) is greater than 1000 µM. The molecule also came in with a Selectivity index in data set [3] greater than 2080. In data set [4], this molecule registered a Toxicity greater than 50 µM. In addition, a half-maximal effect with Human gammaherpesvirus 4 [5] (human gammaherpesvirus 4) (EC50) was put at 0.19 µM.
`O=c1[nH]c(=O)n(C2COC(CO)O2)cc1I` (stereo in doubt; 17) [listing 1 of 2 here] gave an EC90 in the data set on Human gammaherpesvirus 4 [1] of 0.16 µM. Further, in data set [2], the IC50 is greater than 1000 µM. The EC50 with Human gammaherpesvirus 4 [5] was found to be 0.033 µM. This molecule came in with a Toxicity in data set [6] greater than 50 µM.
For `O=c1[nH]c(=O)n(C2COC(CO)O2)cc1I` (stereo in doubt), in data set [2], the IC50 came out at 18 µM. Further, the EC50 in the data set on Human gammaherpesvirus 4 [5] was determined as 7.6 µM.
On to `Nc1nc2c(ncn2COC(CO)CO)c(=O)[nH]1` [GANCICLOVIR], for which the IC50 in data set [2] (Homo sapiens, H1) was determined as 75 µM. Moreover, in the data set with Human gammaherpesvirus 4 [5] (human gammaherpesvirus 4), the EC50 came out at 5 µM.
For the molecule `O=c1[nH]c(=O)n(C2COC(CO)O2)cc1I` (stereo in doubt; 17) [listing 2 of 2 here], in data set [7], the Selectivity index is greater than 6250.
Take `O=c1[nH]c(=O)n([C@H]2CO[C@@H](CO)O2)cc1F`: the IC50 in data set [2] (Homo sapiens, H1) was greater than 100 µM. Moreover, it took 50 µM to reach a half-maximal effect in the data set on Human gammaherpesvirus 4 [5] (human gammaherpesvirus 4) (EC50). Also, in data set [6], the Toxicity is greater than 50 µM.
Regarding `O=c1[nH]c(=O)n(C2COC(CO)O2)cc1C(F)(F)F` (stereo not given), the IC50 in data set [2] (Homo sapiens, H1) was greater than 100 µM. This molecule also gave an EC50 in the data set with Human gammaherpesvirus 4 [5] (human gammaherpesvirus 4) of 4 µM.
`O=c1ccn([C@H]2CO[C@@H](CO)O2)c(=O)[nH]1`: in the data set with Human gammaherpesvirus 4 [5] (human gammaherpesvirus 4), the EC50 is greater than 50 µM.
For `O=c1[nH]c(=O)n(C2COC(CO)O2)cc1Cl` (stereo not given), the EC90 in the data set on Human gammaherpesvirus 4 [1] was determined as 1.37 µM. For the same molecule, the IC50 in data set [2] (Homo sapiens, H1) is greater than 100 µM. The molecule further showed a Selectivity index in data set [7] greater than 72. This molecule also came in with an EC50 in the data set on Human gammaherpesvirus 4 [5] (human gammaherpesvirus 4) of 0.6 µM. This molecule also returned a Toxicity in data set [6] greater than 50 µM.

The values are drawn from ChEMBL document CHEMBL1132243, “Structure-activity relationships of L-dioxolane uracil nucleosides as anti-Epstein Barr virus agents” (J Med Chem, 1999).
